Most compounds without a hit are left out; they make up all but 1.9% or so of the library.
Autophagy mod – autophagy modulation, high-content screen; hit rate 0.98% among 190,000; AID 463193; MEF GFP-LC3 puncta imaging; test concentration mostly 10 µM; calls only at 10 µM (by protocol);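 active = percentage of spot-positive cells more than 3 SD above its plate mean, without a fluorescence outlier flag or 80% toxicity; inconclusive = no clear call, values can overlap the other calls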;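 also: spot-positive cell cutoff set from DMSO-treated cells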
Insulin prom up – MIN6 insulin promoter up-regulation; MIN6 insulin promoter-GFP reporter, high-content imaging; active compounds read high; hit rate 0.3% among 190,000; AID 1625; z-score at 5 µM;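 active = z-score above 3 at 5 µM with at least 500 cells counted in the well; inconclusive = wells under 500 cells, flagged as cytotoxic or low count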
MT stabilizer – microtubule stabilization, imaging screen | HeLa tubulin immunostaining HCS, 24 h; share of cells brighter than vehicle mean+2SD | % tubulin-high responders, % at 10 µM | AID 2205 | hit rate 0.83% among 200,000;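 active = plate Z-score above 3 for both tubulin-high and condensed-nucleus cell shares, with cell loss under 80%, at 10 µM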;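 also: anti alpha tubulin signal scored within the nucleus-defined area of each cell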
TbHK1 inh – T. brucei hexokinase 1 inhibition; hit rate 0.11% among 220,000; recombinant TbHK1, G6PDH-coupled NADH A340; inhibition, % at 10 µM;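 active = inhibition of 50% or more in the single-dose primary screen; inactive = inhibition below 50%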
b-catenin transl – beta-catenin nuclear translocation modulation; AID 1665; nuclear translocation activity, % at 5 µM; HeLa beta-catenin nuclear translocation, immunofluorescence imaging; hit rate 0.3% among 190,000;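 active = nuclear translocation activity above 50% at 5 µM, with a well cell count of 50 or more; inconclusive = wells under 50 cells across six images, flagged as toxic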;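 also: per-cell ratio of nuclear to cytoplasmic median beta-catenin stain intensity; plate controls were DMSO negative control for no effect and GSK-3 inhibitor IX positive control for full effect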
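System: HeLa cells, endogenous beta-catenin; compound dosing: 5 µM primary single dose, 0.1% DMSO, 0.02–20 µM confirmation series; incubation: 24 h compound exposure at 37°C, 5% CO2; signal: beta-catenin immunofluorescence imaging with DAPI; evaluation: % activation, nuclear-to-cytoplasmic median beta-catenin signal ratio per cell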
Starred values were filed as active, the others as inactive; i = inactive; u = inconclusive; x = no result shown; + = active, no number.

SMILES	Autophagy mod	Insulin prom up	MT stabilizer	TbHK1 inh	b-catenin transl
COc1ccc(NC(=S)NC(NC(=O)c2ccc(Cl)cc2Cl)C(Cl)(Cl)Cl)c([N+](=O)[O-])c1 (configuration not stated)	+	-1.1	3	-3	-5
OCCN1CCN(CCCc2c3c(cc4c2CCC4)CCC3)CC1	i	0.39	2	-4	0
N#Cc1ccc(/C=N/NC(=O)c2cc(-c3cccs3)nc3ccccc23)cc1	i	-1	17*	-21	116*
O=C(/C=C/c1cn(-c2ccccc2)nc1-c1cccnc1)c1ccco1	i	-1.7	12*	-25	8
Nc1cccc2c1C(=O)N(C(=O)c1cccc(S(=O)(=O)N3CCCC3)c1)C2=O	i	3.1*	4	0	-4
CCc1nc(N2CCCCC2C(=O)O)c2oc3ccccc3c2n1 (configuration not stated)	x	0.14	x	-10	0
COc1cc(NC(=O)c2ccc(-c3ccc(Br)cc3)o2)ccc1NC(=O)C(C)C	+	-1.4	4	-21	x
COc1ccc(NC(=O)O/N=C/c2ccncc2)cc1	i	x	2	-7	-1
Cn1c(SCC(=O)NC(=O)Nc2ccccc2)nnc1-c1ccncc1	x	-0.18	x	25	1
CS(=O)(=O)Nc1nc2n(n1)C(c1ccccc1)CC(c1ccccc1)N2 (configuration not stated)	x	x	x	-7	1
Cc1nc2ccc(Nc3ccncc3)cc2s1	i	1.3	2	-8	0
CN(C)S(=O)(=O)c1ccc(C(=O)Nc2nc(-c3ccccc3)c(C(=O)c3ccccc3)s2)cc1	i	0.65	6	-5	-1
CC(C)C(=O)c1cn(CC(=O)NCc2ccco2)c2ccccc12	i	0.04	4	-2	-4
Brc1ccc(-c2ccc(/C=N/Nc3nncc(-c4ccccc4)n3)o2)cc1	+	-0.33	2	-26	-3
Cc1cc2c(cc(C(=O)OCC(=O)NCc3ccco3)n2C)s1	i	0.89	51*	-2	44
COc1cc(NC(=O)c2ccco2)ccc1NC(=O)C(C)C	i	0.37	1	-11	x
CCOc1cc(-c2cc(-c3ccc(C)o3)nc(N)c2C#N)ccc1O	i	-1.1	21	-15	55*
O=C(NC(=S)Nc1cccc(Cl)c1N1CCCCC1)c1cccs1	i	-0.84	26*	-2	0
O=C(CSc1nnc2c3ccccc3c3ccccc3c2n1)Nc1ccccc1	+	-0.67	5	13	2
COCCCNCC#CCOc1ccc(OC)cc1	+	0.3	5	8	0
CC(C)SC1=NC(C)(C)C=C(/C=C/c2ccc(Cl)cc2Cl)N1	i	3.6*	2	-10	x
Cc1c(C(=O)C(=O)N2c3ccc(F)cc3CCC2C)c2ccccc2n1C (configuration not stated)	i	0.1	6	-20	68*
CCOC(=O)C1CCCN(C(=O)COc2ccc(N(C)S(=O)(=O)c3ccc(F)cc3)cc2)C1 (configuration not stated)	i	-0.71	3	-3	0
CSc1cccc(-n2cc(-c3ccc4c(c3)OCO4)[nH]c2=O)c1	i	-2.4	19*	-1	162*
Cc1onc(-c2ccccc2)c1C(=O)Nc1sc2c(c1C(N)=O)CCC2	i	-0.15	12	-18	-2
SMILES	Autophagy mod	Insulin prom up	MT stabilizer	TbHK1 inh	b-catenin transl
COC(C[C@@H](O)[C@H](C)[C@@H](O)COCc1ccccc1)OC	x	x	x	-6	-1
Cc1cccc(OC(=O)c2sc(Cl)nc2C)c1	i	0.08	4	-14	x
CC(C)CC(=O)NC(=S)Nc1ccc(S(=O)(=O)Nc2nccs2)cc1	+	-0.08	3	23	2
CN(C)C(CNC(=O)c1ccc(S(=O)(=O)N(C)C)cc1)Cc1ccccc1 (configuration not stated)	+	0.38	6	4	-1
O=c1[nH]c(CSc2nnc(Nc3ccccc3)s2)nc2ccccc12	x	-0.75	x	-3	-4
CCn1c2ccccc2c2cc(NC(=O)c3cc(OC)c(OC)c(OC)c3)ccc21	i	u	23*	-11	4
Cc1ccc(C)c(N2CCN(CCCNC(=O)Cn3cccc3C(=O)c3ccccc3C)CC2)c1	+	-0.45	2	5	-2
C(=N\NC1=Nc2cccc3cccc1c23)/c1ccccc1	i	0.59	4	-2	0
CCOC(=O)/C(C#N)=C/C1=C(N2CCOCC2)C(C)(C)OCC1	x	-0.63	x	0	1
COc1ccc(C2C=C(c3ccc(C)c(C)c3)Nc3ncnn32)c(OC)c1OC (configuration not stated)	i	-0.51	23*	-5	x
CCCCCCc1cc2cc(C(=O)Nc3ccccc3OC)c(=O)oc2cc1O	i	-0.3	4	3	1
CCNc1ccc(C(=O)OCC)cc1NC(=O)c1cccc(S(=O)(=O)N(C)c2ccccc2)c1	i	0.83	5	-4	-4
Cc1cc(-c2cc(N)n(-c3ccccc3)n2)c(C)n1C1CCCC1	+	-1.4	4	3	-5
COC(=O)C1=C(C(=O)OC)[C@@H]2N(Cc3ccccc3)c3ccccc3[C@@]23C[C@@H](C(=O)OC)N=C3N1	x	0.64	x	-23	-1
CCCNC(=O)N1CCC(C(=O)c2ccc(F)cc2)CC1	i	-0.44	3	6	0
O=[N+]([O-])c1ccc(N/N=C/c2cn(-c3ccccc3)nc2-c2ccccc2)cc1	+	x	4	-12	x
COc1cc(/C=C2\SC(=O)N(CCNC(=O)c3sc4cc(F)ccc4c3Cl)C2=O)cc(OC)c1OC	+	-1.1	4	-26	2
O=C(COC(=O)CCC1CCCC1)Nc1ccc(Cl)cc1F	i	x	3	-4	0
COc1ccc2c(c1)O[C@@H](c1ccc3c(c1)OCO3)[C@H](OC(=O)Nc1cc(OC)c(OC)c(OC)c1)C2=O	i	x	15	-17	x
O=C(CCS(=O)(=O)c1ccc(Br)cc1)N1CCN(c2ccccc2)CC1	+	0.26	5	4	0
CCNC(=S)Nc1ccc(S(=O)(=O)Nc2cc(C)nc(C)n2)cc1	i	-0.12	3	1	5
Nc1nc(-c2cccnc2)nn1C(=O)c1ccc(F)cc1	i	-0.5	4	-3	0
C#CCOCCOCCOCCNc1nc(N2CCN(C(=O)[C@H](CCCCN)n3cc(C(N)COC(=O)C(F)(F)F)nn3)CC2)nc(N2CCN(C(=O)[C@H](CCCCN)n3cc(C(N)CC(C)C)nn3)CC2)n1 (some centres not stated)	x	x	x	7	-2
CN1CCN(c2nc(-c3ccccc3)nc(-c3ccccc3)c2C#N)CC1	i	-0.94	9.8*	-11	2
S=C(NCc1ccco1)Nc1cc(-c2ccccc2)[nH]n1	i	-0.52	4	5	1
CCOc1ccc(NC(=S)NN(C)C(=S)Nc2ccc(OCC)cc2)cc1	i	-0.3	6	1	x
COc1ccc(-c2nc(-c3cccc(C)c3)nc(N3CCN(C)CC3)c2C#N)cc1	i	-0.78	39*	-22	21
CCN(CC)c1ccc(NC(=O)c2ccccc2Br)cc1S(=O)(=O)Nc1ccccc1OC	i	-0.84	2	8	x

Screens from PubChem BioAssay.
